Shown are actives, neighbours in structure and some others; about 4.7% of the full set was active somewhere.
MrgX1 agonist: activates human MrgX1 receptor signaling; Q96LB2; MrgX1-HEK293 cells, Fluo-4 calcium fluorescence, agonist mode; active compounds read high; B-score at 10 µM; 0.44% of 310,000 active;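 active means calcium response B-score plate-corrected fluorescence ratio at least 3 library SD, with starting fluorescence B-score inside 5 SD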
Target sequence (Q96LB2 whole entry, looked up): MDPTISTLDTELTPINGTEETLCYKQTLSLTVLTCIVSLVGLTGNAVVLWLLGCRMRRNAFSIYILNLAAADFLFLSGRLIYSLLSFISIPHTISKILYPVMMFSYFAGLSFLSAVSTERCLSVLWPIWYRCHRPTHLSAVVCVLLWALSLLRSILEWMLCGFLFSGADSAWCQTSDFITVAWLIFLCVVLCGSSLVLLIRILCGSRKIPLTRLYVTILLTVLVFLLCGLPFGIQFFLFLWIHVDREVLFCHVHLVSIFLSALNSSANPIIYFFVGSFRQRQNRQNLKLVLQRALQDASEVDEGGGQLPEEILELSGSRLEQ
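Assay system: MrgX1-expressing HEK293 cells / Amount: fifteen thousand cells per well / Doses: test compound in the initial addition of three / Timing: cells plated overnight, dye loaded 0.5 h 37 °C, 0.5 h room temperature / Technique: kinetic calcium dye fluorescence, Fluo-4 NW / Control set: positive and negative controls per plate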
RGS4 pot: RGS4 potentiation or activation | HEK293 M3R/inducible RGS4, carbachol calcium flux Fluo4; active compounds read low | 0.92% of 310,000 active | B-score at 10 µM;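 active means B-score of the integrated calcium signal more than 4 SD below the library mean, with starting fluorescence not abnormally high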;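 further: negative B-score means reduced calcium response which marks RGS4 activation or potentiation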
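Material: Inducible-RGS4 HEK293 cells carrying M3 receptor; also added: carbachol at ECmax as muscarinic agonist stimulus; incubation: compound preincubation 20 min at room temperature before agonist; signal: Fluo4-AM (2 µM) calcium-flux fluorescence, kinetic read; measure: integrated calcium ratio converted to B score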
MrgX1 PAM: human MrgX1 positive allosteric modulation, primary screen; Q96LB2; MrgX1-HEK293, Fluo-4 calcium flux, FDSS; active compounds read high; B-score at 10 µM; 0.63% of 310,000 active; AID 588675;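 active means plate-corrected calcium response at least 3 library SD above typical, normal starting fluorescence, not activating the receptor alone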;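 further: compound read alongside a low EC10 to EC30 dose of BAM8-22 agonist; peak minus trough fluorescence over baseline measured at the second addition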
KCC2 mod: KCC2 (human) Cl- transport modulation; 2.2% of 190,000 active; KCC2 cells, thallium flux FluoZin-2 fluorescence; Q9H2X9; B-score of Tl+ flux slope (higher = more flux/activation; lower = inhibition) at 10 µM;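 active means thallium flux slope and its plate-corrected score both differing from the plate sample mean at a set confidence after two filtering rounds, in either direction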;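 further: slope of fluorescence scaled to starting intensity during 10 to 20 s after thallium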
MrgX1 antag: antagonists of human MrgX1 receptor; MRGX1-HEK293 calcium flux, Fluo-4, BAM8-22 antagonism; active compounds read low; B-score at 10 µM; Q96LB2; 1.3% of 310,000 active;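 active means calcium-response B-score plate-corrected more than 3 library SD below zero, starting fluorescence within 5 deviations, no agonist response on first addition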;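 further: peak minus trough fluorescence over baseline after final BAM8-22 challenge near maximal dose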
RGS4 block: inhibitors of human RGS4 | AID 463165 | P49798 | HEK293 M3R/RGS4 inducible, Fluo-4 calcium flux; active compounds read high; triggered by carbachol at its EC20 | B-score at 10 µM | 0.45% of 310,000 active;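 active means B-score, a plate-corrected calcium signal, over three deviations above library mean, with baseline fluorescence within five deviations of library mean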;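 further: RGS4 expression induced by doxycycline in cells with stable M3 receptor; B-score is computed from the integrated fluorescence ratio over baseline after carbachol; higher B-score means a larger calcium signal and so more RGS4 inhibition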
Target sequence (P49798 whole entry, looked up): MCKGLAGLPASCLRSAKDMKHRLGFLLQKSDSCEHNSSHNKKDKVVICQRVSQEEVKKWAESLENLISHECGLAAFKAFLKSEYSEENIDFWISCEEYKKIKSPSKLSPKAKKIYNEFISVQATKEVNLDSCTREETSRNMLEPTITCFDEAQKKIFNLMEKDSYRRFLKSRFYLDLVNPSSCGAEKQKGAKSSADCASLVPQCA
Each line names hits and unclear results; the compound was inactive in the other large screens; ! = not active in a repeat.

O=C(c1ccc(OC2CCN(CCCc3ccccc3)CC2)cc1)N1CCCC1	RGS4 pot -7.39 (no result: KCC2 mod)
O=C(O)c1ccc2nc(-c3ccco3)c(-c3ccco3)nc2c1	none (no result: MrgX1 agonist, MrgX1 PAM, MrgX1 antag)
O=S(=O)(Cc1ccccc1)Nc1ccc(F)cc1	none (no result: KCC2 mod)
CCN(CC(=O)Nc1ccc(NC(C)=O)cc1)C(=O)c1cc(S(=O)(=O)N2CCCCCC2)ccc1OC	none (no result: KCC2 mod)
COc1ccc(OCC(=O)Nc2ccc(N3CCOCC3)c(Cl)c2)cc1	none
CCCCNC(=O)CSc1nc2ccc(N3CCOCC3)cc2c(=O)n1CCc1ccccc1	none
O=C(CSc1ncn[nH]1)NCc1ccccc1Cl	none (no result: KCC2 mod)
COc1ccccc1-n1c2c(cc(C(=O)N3CCC(C)CC3)c1=O)C(=O)CC(C)(C)C2	MrgX1 PAM 8.6
Cc1ccc(-n2c(O)c(/C=N/n3cnnc3)c3ccccc3c2=O)cc1	MrgX1 PAM 9.4!
CCCCCC(=O)Nc1cccc(C2=NOC3(C2)C[C@@H](C(N)=O)N(C(=O)c2cc([N+](=O)[O-])cc([N+](=O)[O-])c2)C3)c1 (some centres undefined)	MrgX1 antag -6.1
O=C(Cn1c(-c2ccccc2)noc1=O)Nc1ccc(S(=O)(=O)N2CCOCC2)cc1	none
CSC(=S)N/N=C/c1ccccc1	KCC2 mod 170
CCOC(=O)N1CCN(C(=O)c2nn(C)c3c2CSc2ccccc2-3)CC1	none (no result: KCC2 mod)
CCOC(=O)C1=C(C)N=c2s/c(=C\c3ccc(OC(C)=O)cc3)c(=O)n2C1/C=C/c1ccccc1 (centres undefined)	RGS4 pot -11
Cc1csc2ncc(C(=O)N3CCc4ccccc43)c(=O)n12	KCC2 mod -2.8
COc1ccc(NC(=O)COc2coc(CN3CCN(c4ccccc4)CC3)cc2=O)cc1	MrgX1 antag -5.7 (no result: KCC2 mod)
CCOc1ccc(CCNC(=O)COC(=O)c2ccc(OC(C)C)cc2)cc1OCC	MrgX1 antag -4.85 (no result: KCC2 mod)
Cc1ccc(S(=O)(=O)N2CCN(C(=O)COC(=O)Cc3cccc(C(F)(F)F)c3)CC2)c(C)c1	none (no result: KCC2 mod)
CCOc1ccc(Cc2nnc(SCC(=O)Nc3c(C)cccc3C)[nH]c2=O)cc1	none (no result: KCC2 mod)
COc1ccccc1NC(=O)c1ccccc1N(Cc1ccccc1)S(C)(=O)=O	none (no result: KCC2 mod)
O=C1OC(c2cccs2)=N/C1=C\c1ccc(-c2cccc(Cl)c2)o1	MrgX1 antag -5.1 (no result: KCC2 mod)
CCN1/C(=C/c2cc[n+](C)cc2)C=Cc2cc(C)ccc21	MrgX1 antag -7 (no result: RGS4 pot, RGS4 block)
Cc1ccc(OCCCCN2CCC(C)CC2)cc1	RGS4 pot -7.21 (no result: KCC2 mod)
COc1ccc([C@@H]2CC=C(C(=O)O)[C@H](c3ccc(Cl)cc3)N2S(=O)(=O)c2ccccc2C)cc1	none (no result: RGS4 pot, KCC2 mod, RGS4 block)
CCOC(=O)C1CCN(c2ccccc2CN2CCN(c3ccccc3OCC)CC2)CC1	none (no result: KCC2 mod)
O=C1NC(=Nc2ccccc2Cl)S/C1=C\c1cccc([N+](=O)[O-])c1	none (no result: KCC2 mod)
N#CCCN(C(=O)COC(=O)CCc1c[nH]c2ccccc12)c1ccccc1	none (no result: KCC2 mod)
CC(NC(=O)/C=C/c1ccco1)c1nc2ccccc2n1Cc1ccccc1F (centres undefined)	MrgX1 antag -5.3
CC(C)(C)c1ccc(C(=O)NC(=S)Nc2nc3c(s2)CCCC3)cc1	KCC2 mod 12
CCOc1ccc(NC(=O)CN(c2ccc([N+](=O)[O-])cc2)S(=O)(=O)c2ccccc2)cc1	MrgX1 antag -5.36
O=C(NC(=S)Nc1ccccc1N1CCCC1)c1ccc([N+](=O)[O-])cc1	KCC2 mod 41.6
COc1ccc(NS(=O)(=O)c2ccc3c(c2)N(C(C)=O)CCO3)cc1	none (no result: KCC2 mod)
COc1cc(OC)c(OC)cc1/C=C/C(=O)c1ccc(NS(=O)(=O)c2ccc(C)cc2)cc1	MrgX1 antag -4.8
CC(=O)c1ccc(NC(=S)NC(NC(=O)c2ccco2)C(Cl)(Cl)Cl)cc1 (centres undefined)	MrgX1 PAM 7.6
COc1ccc(NS(=O)(=O)c2cc(-c3cnc(C4CC4)o3)ccc2C)cc1	none (no result: KCC2 mod)
CCSc1ncnc2sc(C)c(C)c12	none
CC(C)(C)c1ccc(S(=O)(=O)N2CCC(NC(=O)c3ccco3)CC2)cc1	none (no result: KCC2 mod)
CCOC(=O)c1c(-c2ccc(OC)cc2)csc1NC(=O)CCN1C(=O)c2ccccc2C1=O	none
CCOC(=O)N1CCN(/C=C(\C#N)c2nc3ccccc3s2)CC1	MrgX1 antag -7.1 (no result: KCC2 mod)
CCOc1ccc(N(C(C)C(=O)N2CCCC2)S(C)(=O)=O)cc1 (centres undefined)	none (no result: KCC2 mod)
Cc1ccc[n+](C2C(c3ccc([N+](=O)[O-])cc3)C(C#N)=C([S-])NC2(O)C2CC2)c1 (centres undefined)	none
NCCCCC(N)c1cn([C@@H](CCC(=O)O)C(=O)N2CCNCC2)nn1 (some centres undefined)	none (no result: RGS4 pot, KCC2 mod, RGS4 block)
O=[N+]([O-])c1ccc(N/N=C\c2cccnc2)nc1	none
Cc1ccc2nc(-c3ccccc3)nc(SC(C)C(=O)NCc3cccs3)c2c1 (centres undefined)	MrgX1 antag -7.3 (no result: KCC2 mod)
COC(=O)c1c(C)nc2ccccc2c1-c1ccccc1	none
C=CCN1C(=O)C2C(C(=O)NC3CCCC3)C3(C)C=CC2(O3)C1C(=O)NC1CCCC1 (centres undefined)	none (no result: KCC2 mod)
COc1ccc(N=CC2=C(O)CC(C)(C)CC2=O)cc1	MrgX1 antag -6.5
O=c1c2ccccc2nc(COc2ccccc2)n1/N=C/c1c[nH]c2ccccc12	none
N#Cc1nc(-c2ccco2)oc1N1CCC(C(N)=O)CC1	none (no result: KCC2 mod)
CN1C(=O)C2(c3ccccc31)C1CCCC=C1C(C#N)=C(N)C2(C#N)C#N (centres undefined)	MrgX1 PAM 6.7 (no result: RGS4 pot, RGS4 block)
Cc1ccc(S(=O)(=O)c2c(N)n(Cc3ccco3)c3nc4ccccc4nc23)cc1C	MrgX1 antag -4.8
O=C(O)CC(c1ccc(Br)cc1)N1Cc2ccccc2C1=O (centres undefined)	none (no result: KCC2 mod)
CCC(C)N(C(=O)COc1ccccc1C(=O)NCc1ccccc1)C1CCS(=O)(=O)C1 (centres undefined)	MrgX1 antag -6.16 (no result: KCC2 mod)
Cc1nn(CC(=O)NCc2ccccc2)c(=O)c2ccccc12	none
C=CCn1c(SCC(=O)Nc2sccc2C(N)=O)nc2ccc(Cl)cc2c1=O	KCC2 mod 11.3
CCOC(=O)Nc1ccc2c(c1)N(C(=O)CCN(CC)CC)c1ccccc1S2=O (centres undefined)	MrgX1 agonist 30 (no result: KCC2 mod)
Cc1ccc2c(c1)S/C(=C/c1ccc[n+](C)c1)N2CCO	RGS4 pot -7.04
CCC1C(=O)C(CC)C(c2ccccc2)NC1c1ccccc1 (centres undefined)	none (no result: KCC2 mod)
N#CC(=C=[N-])C1=C(C#N)C(c2ccccc2F)C([n+]2ccccc2)C(O)(C2CC2)N1 (centres undefined)	MrgX1 agonist 47.7
O=[N+]([O-])CC(=Nc1ccc(F)cc1)N/N=C\c1oc(O)c2ccccc12	none (no result: KCC2 mod)
O=[n+]1cc(-c2ccc(Br)cc2)n([O-])c2c1CCC2	MrgX1 antag -4.58

From PubChem
